Test results: ChEMBL document CHEMBL4304821, “Synthesis and structure-activity relationship of nitrile-based cruzain inhibitors incorporating a trifluoroethylamine-based P2 amide replacement” (Bioorg Med Chem, 2019)
Activity calls are given as the source filed them. The rule behind the calls is not given here.

What was measured:
[1] = molecular target: Cruzipain (Trypanosoma cruzi) (UniProt P25779); assay: Inhibition of Trypanosoma cruzi cruzain assessed as initial velocity using Z-Phe-Arg-7-amido-4-methylcoumarin as substrate preincubated for 2 mins followed by susbtrate addition by fluorescence based analysis
Cruzipain (Trypanosoma cruzi), sequence (P25779 123-467 limits assumed): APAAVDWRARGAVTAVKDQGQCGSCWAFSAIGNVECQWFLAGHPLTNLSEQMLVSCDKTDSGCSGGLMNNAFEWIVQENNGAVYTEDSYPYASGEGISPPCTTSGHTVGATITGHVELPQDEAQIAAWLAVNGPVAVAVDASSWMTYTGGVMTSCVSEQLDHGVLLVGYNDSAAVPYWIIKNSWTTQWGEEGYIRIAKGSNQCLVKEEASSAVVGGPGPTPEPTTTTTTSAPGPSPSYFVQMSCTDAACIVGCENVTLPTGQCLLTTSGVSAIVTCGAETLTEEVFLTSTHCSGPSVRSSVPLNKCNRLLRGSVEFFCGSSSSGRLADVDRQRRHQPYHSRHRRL
In short: (§1)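 Recombinant cruzain was the catalytic domain of cruzipain without the C-terminal extension, used at 0.15 nM. The assay ran at 37 °C in 100 mM acetate buffer pH 5.5 with 300 mM NaCl, 5 mM DTT, 5% v/v DMSO and 0.01% Triton X-100. Hydrolysis of Z-Phe-Arg-AMC was followed as rate by fluorescence (ex 355/em 460 nm).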

Cruzipain [2] = molecular target: T1, Cruzipain (Trypanosoma cruzi, UniProt P25779); assay: Inhibition of Trypanosoma cruzi cruzain assessed as inhibitor constant using Z-Phe-Arg-7-amido-4-methylcoumarin as substrate preincubated for 2 mins followed by susbtrate addition by fluorescence based analysis; in short: as §1
T1 sequence (P25779 whole entry): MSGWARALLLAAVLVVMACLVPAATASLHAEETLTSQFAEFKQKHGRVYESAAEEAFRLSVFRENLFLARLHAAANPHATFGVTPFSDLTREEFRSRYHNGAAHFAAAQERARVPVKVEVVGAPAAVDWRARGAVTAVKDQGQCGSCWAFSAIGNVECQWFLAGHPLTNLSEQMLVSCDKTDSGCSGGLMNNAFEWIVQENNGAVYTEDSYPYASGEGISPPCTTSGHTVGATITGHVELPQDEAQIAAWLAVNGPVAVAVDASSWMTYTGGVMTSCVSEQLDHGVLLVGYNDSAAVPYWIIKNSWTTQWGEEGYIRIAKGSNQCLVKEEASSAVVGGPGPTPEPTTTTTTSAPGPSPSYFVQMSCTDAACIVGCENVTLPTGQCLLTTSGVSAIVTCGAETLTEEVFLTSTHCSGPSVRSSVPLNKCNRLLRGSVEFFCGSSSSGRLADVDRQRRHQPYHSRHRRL

Procathepsin L = Procathepsin L (Homo sapiens, UniProt P07711); assay: Inhibition of Cathepsin L (unknown origin) using Z-Phe-Arg-7-amido-4-methylcoumarin as substrate preincubated for 2 mins followed by susbtrate addition by fluorescence based analysis
Procathepsin L, sequence (P07711 whole entry): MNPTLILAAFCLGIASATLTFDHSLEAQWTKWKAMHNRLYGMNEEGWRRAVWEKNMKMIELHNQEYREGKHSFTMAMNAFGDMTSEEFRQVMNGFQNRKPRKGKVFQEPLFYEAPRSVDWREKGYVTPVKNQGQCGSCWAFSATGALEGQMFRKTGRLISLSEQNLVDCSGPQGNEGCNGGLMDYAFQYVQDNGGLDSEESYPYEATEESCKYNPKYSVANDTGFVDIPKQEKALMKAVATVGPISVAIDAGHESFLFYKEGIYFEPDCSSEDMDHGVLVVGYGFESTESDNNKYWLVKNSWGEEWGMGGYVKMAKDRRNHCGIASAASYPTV
In short: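 Cathepsin L was used at 0.30 nM, at 37 °C in 100 mM acetate buffer pH 5.5 with 300 mM NaCl, 1 mM DTT, 1 mM EDTA, 5% v/v DMSO and 0.01% Triton X-100. Z-Phe-Arg-AMC hydrolysis rate was monitored by fluorescence (ex 355/em 460 nm).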

Cruzipain [3] = molecular target: T1, Cruzipain; assay: Inhibition of Trypanosoma cruzi cruzain using Z-Phe-Arg-7-amido-4-methylcoumarin as substrate preincubated for 2 mins followed by susbtrate addition by fluorescence based analysis; in short: as §1
[4] = Lipophilicity, log Kw of compound by HPLC analysis; format: physicochemical
Trypanosoma cruzi = assay: Antitrypanosomal activity against Trypanosoma cruzi Y strain amastigotes infected in human U2OS cells assessed as parasite growth inhibition after 72 hrs post infection by DRAQ5 staining based analysis; format: functional, organism-based
In short: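 U2OS cells were seeded at 700/well in high DMEM and held 24 h at 37 °C/5% CO2. They were infected with T. cruzi Y strain trypomastigotes from LLC-MK2 cultures at 4 parasites per host cell. Compounds were added on day 3 as 17 points of 2-fold dilution from 100 µM (1% DMSO final), with 96 h exposure. Cells were PFA-fixed, Draq5-stained and imaged. Infection ratio was normalized to infected DMSO and non-infected controls, and EC50 came from a sigmoidal fit. Two independent experiments were run.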

[5] = Cytotoxicity in human U2OS cells assessed as reduction in cell viability after […] by DRAQ5 staining based analysis
In short: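 Infected U2OS cells (Y strain, 4 parasites/cell) were exposed to 17 2-fold concentrations starting at 100 µM in 1% DMSO. Exposure was 96 h. Wells were PFA-fixed, Draq5-stained and imaged at 20X to count host cells. CC50 is the concentration that lowers the cell ratio to 0.5 versus the mean cell number in DMSO negative-control wells. Duplicate independent experiments.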

| V0 [1] [RFU/s] | Ki (Cruzipain [2]) [nM] | Ki (Procathepsin L) [nM] | Ki (Cruzipain [3]) [nM] | logKw [4] | EC50 (Trypanosoma cruzi) [nM] | SMILES | Activity (Trypanosoma cruzi) | CC50 [5] [nM] |
| --- | --- | --- | --- | --- | --- | --- | --- | --- |
| 3.87 | 4060 | – | – | – | – | CC(C)C[C@H](N[C@@H](c1ccc(-c2ccc(F)cc2)cc1)C(F)(F)F)C(=O)NC1(C#N)CC1 | – | – |
| – | – | 631 | 63.1 | 2.8 | – | CC(C)C[C@H](N[C@H](c1ccc(-c2ccccc2)cc1)C(F)(F)F)C(=O)NC1(C#N)CC1 | inactive | – |
| 3.6 | – | 251 | 2000 | 1.7 | – | N#CC1(NC(=O)[C@H](Cc2ccccc2)N[C@@H](c2ccc(Br)cc2)C(F)(F)F)CC1 | inactive | – |
| – | – | 1260 | > 10000 | – | 25600 | N#CC1(NC(=O)[C@@H](Cc2c[nH]c3ccccc23)N[C@@H](c2ccccc2)C(F)(F)F)CC1 | – | – |
| – | – | – | 251 | 3.1 | – | CC(C)C[C@H](N[C@H](c1ccc(-c2ccccc2)cc1)C(F)(F)F)C(=O)N[C@H](C#N)Cc1ccccc1 | inactive | – |
| 2.18 | – | 158 | 1000 | 1 | – | N#CC1(NC(=O)[C@H](Cc2ccccc2)N[C@@H](c2ccccc2)C(F)(F)F)CC1 | inactive | – |
| 3.85 | 38.8 | – | – | – | – | COc1ccc(C[C@H](N[C@@H](c2ccccc2)C(F)(F)F)C(=O)O)cc1 | – | – |
| 5.2 | 360 | – | – | – | – | COc1ccc(C[C@H](N[C@H](c2ccccc2)C(F)(F)F)C(=O)O)cc1 | – | – |
| – | – | 631 | 2510 | 2.6 | – | N#C[C@@H](Cc1ccccc1)NC(=O)[C@H](Cc1ccccc1)N[C@@H](c1ccccc1)C(F)(F)F | inactive | – |
| – | – | > 10000 | > 10000 | – | – | COc1ccc(C[C@H](N[C@H](c2ccccc2)C(F)(F)F)C(=O)N[C@@H](C#N)Cc2ccccc2)cc1 | inactive | – |
| 5.81 | – | – | 3160 | 1.7 | – | N#CC1(NC(=O)[C@H](Cc2ccccc2)N[C@H](c2cccc(Cl)c2)C(F)(F)F)CC1 | inactive | – |
| – | – | – | > 10000 | – | – | N#C[C@H](Cc1ccccc1)NC(=O)[C@H](Cc1ccccc1)N[C@H](c1ccc(-c2ccccc2)cc1)C(F)(F)F | inactive | – |
| – | – | – | 39.8 | – | – | CC(C)C[C@H](N[C@@H](c1ccccc1)C(F)(F)F)C(=O)NC1(C#N)CC1 | inactive | – |
| – | – | 1000 | 79.4 | 2.8 | – | CC(C)C[C@H](N[C@H](c1ccc(-c2ccc(F)cc2)cc1)C(F)(F)F)C(=O)NC1(C#N)CC1 | inactive | – |
| 3.56 | – | – | 3980 | 1.4 | – | COc1ccc(C[C@H](N[C@@H](c2ccccc2)C(F)(F)F)C(=O)NC2(C#N)CC2)cc1 | inactive | – |
| 2.91 | – | 25.1 | 1.58 | – | – | CC(C)C[C@H](N[C@@H](c1ccc(-c2cncnc2)cc1)C(F)(F)F)C(=O)N[C@H](C#N)Cc1ccccc1 | inactive | – |
| – | – | 20 | 50.1 | – | – | CC(C)C[C@H](NC(=O)c1ccccc1)C(=O)NC1(C#N)CC1 | inactive | – |

| V0 [1] [RFU/s] | Ki (Cruzipain [2]) [nM] | Ki (Procathepsin L) [nM] | Ki (Cruzipain [3]) [nM] | logKw [4] | EC50 (Trypanosoma cruzi) [nM] | SMILES | Activity (Trypanosoma cruzi) | CC50 [5] [nM] |
| --- | --- | --- | --- | --- | --- | --- | --- | --- |
| – | – | 1580 | 3980 | 2.7 | – | COc1ccc(C[C@H](N[C@H](c2ccccc2)C(F)(F)F)C(=O)N[C@H](C#N)Cc2ccccc2)cc1 | inactive | – |
| – | – | 1000 | > 10000 | – | 11500 | N#CC1(NC(=O)[C@H](Cc2c[nH]c3ccccc23)N[C@H](c2ccccc2)C(F)(F)F)CC1 | – | 33000 |
| 2.66 | 142 | – | – | – | – | O=C(O)[C@H](Cc1c[nH]c2ccccc12)N[C@@H](c1cccc(Cl)c1)C(F)(F)F | – | – |
| – | – | 63.1 | 50.1 | – | – | CC(C)C[C@H](NC(=O)c1ccccc1)C(=O)N[C@H](C#N)Cc1ccccc1 | inactive | – |
| 4.15 | 168 | – | – | – | – | O=C(O)[C@H](Cc1c[nH]c2ccccc12)N[C@H](c1cccc(Cl)c1)C(F)(F)F | – | – |
| 3.85 | – | 794 | 7.94 | 2.6 | – | CC(C)C[C@H](N[C@@H](c1ccc(-c2ccccc2)cc1)C(F)(F)F)C(=O)NC1(C#N)CC1 | inactive | – |
| 3.53 | – | – | – | 1.4 | – | N#CC1(NC(=O)[C@H](Cc2ccccc2)N[C@H](c2ccccc2)C(F)(F)F)CC1 | inactive | – |
| – | – | – | 316 | – | – | N#CC1(NC(=O)[C@H](Cc2ccccc2)NC(=O)c2ccccc2)CC1 | – | – |
| 3.17 | – | – | 7940 | 1.5 | – | COc1ccc(C[C@H](N[C@H](c2ccccc2)C(F)(F)F)C(=O)NC2(C#N)CC2)cc1 | – | – |
| – | – | 5.01 | 1.58 | 2.3 | – | CC(C)C[C@H](N[C@@H](c1ccccc1)C(F)(F)F)C(=O)N[C@H](C#N)Cc1ccccc1 | inactive | – |
| 2.71 | – | 251 | 398 | 2.2 | – | CC(C)C[C@H](N[C@H](c1ccccc1)C(F)(F)F)C(=O)N[C@H](C#N)Cc1ccccc1 | inactive | – |
| 3.75 | 143 | – | 200 | 1.1 | – | CC(C)C[C@H](N[C@H](c1ccccc1)C(F)(F)F)C(=O)NC1(C#N)CC1 | inactive | – |
| – | – | 1260 | – | 2 | – | CC(C)(F)C[C@H](N[C@@H](c1ccc(-c2ccc(S(C)(=O)=O)cc2)cc1)C(F)(F)F)C(=O)NC1(C#N)CC1 [ODANACATIB] | inactive | – |
| 3.22 | – | 1580 | 0.631 | 3.2 | – | CC(C)C[C@H](N[C@@H](c1ccc(-c2ccccc2)cc1)C(F)(F)F)C(=O)N[C@H](C#N)Cc1ccccc1 | inactive | – |
| 3.65 | 4.01 | – | – | – | – | N#CC1(NC(=O)[C@H](Cc2ccccc2)N[C@@H](c2cccc(Cl)c2)C(F)(F)F)CC1 | – | – |
| – | – | 631 | 398 | 2.7 | – | COc1ccc(C[C@H](N[C@@H](c2ccccc2)C(F)(F)F)C(=O)N[C@@H](C#N)Cc2ccccc2)cc1 | inactive | – |
